This note sets out measurements from ChEMBL document CHEMBL4038314, “Synthetic Modification within the "RPRL" Region of Apelin Peptides: Impact on Cardiovascular Activity and Stability to Neprilysin and Plasma Degradation” (J Med Chem, 2017).

Activity calls are given as the source filed them. The calls are words filed in the database; no cut-off is given here. Starred links: 1 amine or outer side, 2 acyl side, 3 side chain; linkers in the order of their positions; H or OH if unused. Non-standard residues stand in square brackets, D forms with d. Residues, ends and D or L forms follow the SMILES beside them. Phe(4-Br) = N[C@@H](Cc1ccc(Br)cc1)C(=O)O; X1 = N=C(N)NCCCN(N[*:1])C(=O)[*:2]; NMeL = CN[C@@H](CC(C)C)C(=O)O; pGlu = O=C1CC[C@@H](C(=O)O)N1; Nle = CCCC[C@H](N)C(=O)O; Aib = CC(C)(N)C(=O)O

Series [1] addresses T1, Neprilysin (Homo sapiens, UniProt P08473). Nature of the series: Inhibition of recombinant human NEP using pyr-1-apelin-13 as substrate assessed as peptide degradation at 1 mM preincubated for 10 mins followed by substrate addition measured after 72 hrs by LC-MS analysis. The note with it: 1000 µM. Summed up:
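Recombinant human NEP, 3.1 nM in Tris/NaCl/10 μM ZnCl2 buffer, pH 7.5, preincubated 10 min at 37 °C with 5 μL of 1 mM analogue stock (equimolar to substrate) plus dansyl-YVG standard. Then 5 μL of 1 mM pyr-1-apelin-13 added. Aliquots taken at 0, 1, 4, 24 and 72 h and analysed by LC−MS; duplicate per time point.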

Series [2] deals with Mus musculus. Briefly: Cardiovascular activity in anesthetized mouse assessed as decrease in blood pressure at 1.4 uM/kg, iv relative to control. Type of series: functional, organism-based. The gist of the method:
(§1)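 Mice under 1.5% isoflurane, body temperature held at 36 °C on a heating pad. Aorta cannulated via the right carotid artery with a 1.2F PV loop catheter to record arterial pressure and heart rate continuously. Peptide given systemically through the right internal jugular vein.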

For series [3], the system named is Heart. Briefly: Cardioprotective activity against Langendorff isolated mouse heart ischemia-reperfusion model assessed as improvement in RPP at 1 uM administered for 10 mins during start of 40 mins reperfusion period post 30 mins ischemic induction. Type of series: functional, tissue-based. Summed up: (§2)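 Mouse hearts (heparinized, isoflurane 1.5−2%) excised and Langendorff-perfused at constant 80 mmHg with modified Krebs−Henseleit buffer, 37 °C, 95% O2/5% CO2, pH 7.4. After 10 min baseline, 30 min global ischemia, then 40 min reperfusion. Peptide at 1 μM given for the first 10 min of reperfusion, with saline sham and native apelin-17 as controls. Left ventricular function recorded continuously.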

Series [4] concerns Heart. Nature of the series: Cardioprotective activity against Langendorff isolated mouse heart ischemia-reperfusion model assessed as maximum derivative change in systolic pressure over time at 1 uM administered for 10 mins during start of 40 mins reperfusion period post 30 mins ischemic induction. Type of series: functional, tissue-based. The gist of the method: as §2
Series [5] concerns Mus musculus. Nature of the series: Cardiotoxicity in anesthetized mouse assessed as induction of tachycardia at 1.4 uM/kg, iv relative to control. Format: toxicity, organism-based. Conditions: in vivo, 1.4 µmol/kg. The gist of the method: as §1
Series [6] relates to Heart. Nature of the series: Cardioprotective activity against Langendorff isolated mouse heart ischemia-reperfusion model assessed as minimum derivative change in diastolic pressure over time at 1 uM administered for 10 mins during start of 40 mins reperfusion period post 30 mins ischemic induction. Type of series: functional, tissue-based. The gist of the method: as §2
In series [7] the target is T1, Neprilysin. Briefly: Drug degradation in human plasma assessed as NEP-mediated degradation by measuring amount of apelin remaining after 60 mins by RP-HPLC analysis. Type of series: ADME. The note with it: 1 h. The gist of the method:
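Human plasma (20 μL) prewarmed to 37 °C, then 5 μL of 400 μM peptide added and incubated for set times; done in triplicate. Quenched with 10% aqueous TFA, dansyl-YVG internal standard added, and peptides recovered on a C18 spin column with 40% acetonitrile/0.1% TFA. Analysed by C18 RP-HPLC; peptide/standard peak-area ratio compared with the 0 min ratio.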

The test system of series [8] is Heart. Nature of the series: Cardioprotective activity against Langendorff isolated mouse heart ischemia-reperfusion model assessed as improvement in LVDP at 1 uM administered for 10 mins during start of 40 mins reperfusion period post 30 mins ischemic induction. Format: functional, tissue-based. The gist of the method: as §2
In series [9] the target is T1, Neprilysin. Briefly: Drug metabolism assessed as recombinant human NEP-medited peptide proteolysis at 1 mM up to 72 hrs by LC-MS analysis. Type of series: ADME. Conditions: 1000 µM. Summed up:
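Recombinant human NEP, 3.1 nM final in 100 mM Tris, 100 mM NaCl, 10 μM ZnCl2, pH 7.5, preincubated 10 min at 37 °C. Then 5 μL of 1 mM peptide stock and dansyl-YVG internal standard added; incubated at 37 °C for up to 72 h. Extracted-ion LC−MS ratio of parent to standard compared with 0 h and converted to percent cleaved.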

For series [10], the system named is Mus musculus. Briefly: Cardiovascular activity in anesthetized mouse assessed as increase in heart rate at 1.4 uM/kg, iv relative to control. Format: functional, organism-based. The gist of the method:
as §1

T1 sequence (P08473 whole entry): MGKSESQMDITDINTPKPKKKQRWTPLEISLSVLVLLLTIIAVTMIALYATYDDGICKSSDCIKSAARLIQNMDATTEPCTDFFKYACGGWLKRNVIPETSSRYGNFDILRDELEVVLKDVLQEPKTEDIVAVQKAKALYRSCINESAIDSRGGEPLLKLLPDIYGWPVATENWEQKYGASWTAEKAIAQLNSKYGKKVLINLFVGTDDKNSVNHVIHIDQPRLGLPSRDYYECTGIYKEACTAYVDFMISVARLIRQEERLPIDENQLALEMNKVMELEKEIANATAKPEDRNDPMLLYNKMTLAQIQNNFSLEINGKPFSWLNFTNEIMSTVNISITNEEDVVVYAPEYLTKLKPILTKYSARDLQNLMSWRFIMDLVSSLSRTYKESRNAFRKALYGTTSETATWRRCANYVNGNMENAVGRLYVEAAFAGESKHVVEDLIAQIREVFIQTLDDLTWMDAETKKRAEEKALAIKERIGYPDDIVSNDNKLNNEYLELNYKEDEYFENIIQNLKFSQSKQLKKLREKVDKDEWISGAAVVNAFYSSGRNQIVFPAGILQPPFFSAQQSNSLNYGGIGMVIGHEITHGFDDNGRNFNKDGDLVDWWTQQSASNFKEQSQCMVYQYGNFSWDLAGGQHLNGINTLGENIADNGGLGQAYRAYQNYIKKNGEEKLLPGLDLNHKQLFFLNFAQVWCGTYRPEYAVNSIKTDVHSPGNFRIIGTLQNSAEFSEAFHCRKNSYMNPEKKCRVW

Take `CCCC[C@H](NC(=O)[C@@H]1CCCN1C(=O)CNC(=O)[C@H](CCCCN)NC(=O)[C@H](Cc1c[nH]cn1)NC(=O)[C@H](CO)NC(=O)[C@H](CC(C)C)NC(=O)N(CCCNC(=N)N)NC(=O)[C@@H]1CCCN1C(=O)[C@H](CCCNC(=N)N)NC(=O)[C@H](CCC(N)=O)NC(=O)[C@H](CCCNC(=N)N)NC(=O)[C@H](CCCNC(=N)N)NC(=O)[C@H](Cc1ccccc1)NC(=O)[C@@H](N)CCCCN)C(=O)NC(C)(C)C(=O)N[C@@H](Cc1ccc(Br)cc1)C(=O)O` (H-KFRRQRP[X1]LSHKGP[Nle][Aib][Phe(4-Br)]-OH): on Neprilysin [1], the “inhibition (INH)” value is given as “Not Active”. In addition, the outcome in the series on Mus musculus [2], in the series with Heart [3], in the series with Heart [4], in the series on Heart [6] and with Heart [8] was Active. For the same molecule, the Activity result in the series on Mus musculus [5] was “Toxic”. Further, the Drug degradation at Neprilysin [7] was found to be 94%. On Neprilysin [9], the Drug metabolism result was “Metabolite_Notdetected”.

For `CCCC[C@H](NC(=O)[C@@H]1CCCN1C(=O)CNC(=O)[C@H](CCCCN)NC(=O)[C@H](Cc1c[nH]cn1)NC(=O)[C@H](CO)NC(=O)[C@](C)(CC(C)C)NC(=O)[C@H](CCCNC(=N)N)NC(=O)[C@@H]1CCCN1C(=O)[C@H](CCCNC(=N)N)NC(=O)[C@@H]1CCC(=O)N1)C(=O)NC(C)(C)C(=O)N[C@@H](Cc1ccc(Br)cc1)C(=O)O`, at Neprilysin [1], the “inhibition (INH)” value is “Not Active”. For the same molecule, the Drug degradation on Neprilysin [7] was found to be 38%. Also, the result in the series with Mus musculus [10] was Active. Further, the Drug metabolism entry at Neprilysin [9] is given as “Metabolite_Notdetected”.

For the molecule `CCCC[C@H](NC(=O)[C@@H]1CCCN1C(=O)CNC(=O)[C@H](CCCCN)NC(=O)[C@H](Cc1c[nH]cn1)NC(=O)[C@H](CO)NC(=O)[C@H](CC(C)C)NC(=O)N(CCCNC(=N)N)NC(=O)[C@@H]1CCCN1C(=O)[C@H](CCCNC(=N)N)NC(=O)[C@@H]1CCC(=O)N1)C(=O)NC(C)(C)C(=O)N[C@@H](Cc1ccc(Br)cc1)C(=O)O` ([pGlu]RP[X1]LSHKGP[Nle][Aib][Phe(4-Br)]-OH), the “inhibition (INH)” value on Neprilysin [1] is listed as “Not Active”. Moreover, the Drug degradation at Neprilysin [7] came to 57%. Also, the outcome in the series with Mus musculus [10] was Active. In addition, the Drug metabolism entry on Neprilysin [9] is “Metabolite_Notdetected”.

Take `CCCC[C@H](NC(=O)[C@@H]1CCCN1C(=O)CNC(=O)[C@H](CCCCN)NC(=O)[C@H](Cc1c[nH]cn1)NC(=O)[C@H](CO)NC(=O)[C@H](CC(C)C)NC(=O)[C@H](CCCNC(=N)N)NC(=O)[C@@H]1CCCN1C(=O)[C@H](CCCNC(=N)N)NC(=O)[C@@H]1CCC(=O)N1)C(=O)NC(C)(C)C(=O)N[C@@H](Cc1ccc(Br)cc1)C(=O)O`: the result with Mus musculus [2] and in the series with Mus musculus [10] was inactive. For the same molecule, at Neprilysin [7], the Drug degradation is reported as 65%. At Neprilysin [9], the Drug metabolism result is reported as “Metabolite_Detected”.

As to `CCCC[C@H](NC(=O)[C@@H]1CCCN1C(=O)CNC(=O)[C@H](CCCCN)NC(=O)[C@H](Cc1c[nH]cn1)NC(=O)[C@H](CO)NC(=O)[C@H](CC(C)C)N(C)C(=O)[C@H](CCCNC(=N)N)NC(=O)[C@@H]1CCCN1C(=O)[C@H](CCCNC(=N)N)NC(=O)[C@H](CCC(N)=O)NC(=O)[C@H](CCCNC(=N)N)NC(=O)[C@H](CCCNC(=N)N)NC(=O)[C@H](Cc1ccccc1)NC(=O)[C@@H](N)CCCCN)C(=O)NC(C)(C)C(=O)N[C@@H](Cc1ccc(Br)cc1)C(=O)O` (H-KFRRQRPR[NMeL]SHKGP[Nle][Aib][Phe(4-Br)]-OH), at Neprilysin [1], the “inhibition (INH)” value is reported as “Not Active”. For the same molecule, the outcome in the series with Mus musculus [2], in the series on Heart [3], in the series with Heart [4], with Heart [6] and in the series with Heart [8] was Active. For the same molecule, in the series on Mus musculus [5], the Activity entry is listed as “Toxic”. For the same molecule, at Neprilysin [7], the Drug degradation is given as 47%. Moreover, at Neprilysin [9], the Drug metabolism result is given as “Metabolite_Notdetected”.

Consider `CCCC[C@H](NC(=O)[C@@H]1CCCN1C(=O)CNC(=O)[C@H](CCCCN)NC(=O)[C@H](Cc1c[nH]cn1)NC(=O)[C@H](CO)NC(=O)[C@H](CC(C)C)N(C)C(=O)[C@H](CCCNC(=N)N)NC(=O)[C@@H]1CCCN1C(=O)[C@H](CCCNC(=N)N)NC(=O)[C@@H]1CCC(=O)N1)C(=O)NC(C)(C)C(=O)N[C@@H](Cc1ccc(Br)cc1)C(=O)O`, for which the “inhibition (INH)” value at Neprilysin [1] is recorded as “Not Active”. In the series on Mus musculus [2], the outcome was inactive. For the same molecule, the Drug degradation at Neprilysin [7] was 59%. Besides, the outcome with Mus musculus [10] was Active. Also, the Drug metabolism result on Neprilysin [9] is given as “Metabolite_Notdetected”.
